Test results taken from ChEMBL document CHEMBL3352121, “Modulation of Activity Profiles for Largazole-Based HDAC Inhibitors through Alteration of Prodrug Properties” (ACS Med Chem Lett, 2014).

Legend:
Histone deacetylase 7 = molecular target: T1, Histone deacetylase 7 (Homo sapiens, UniProt Q8WUI4); test: Inhibition of HDAC7 (unknown origin) incubated for 30 mins in presence of BSA and in absence of DTT by fluorescence assay
T1 sequence (Q8WUI4 whole entry): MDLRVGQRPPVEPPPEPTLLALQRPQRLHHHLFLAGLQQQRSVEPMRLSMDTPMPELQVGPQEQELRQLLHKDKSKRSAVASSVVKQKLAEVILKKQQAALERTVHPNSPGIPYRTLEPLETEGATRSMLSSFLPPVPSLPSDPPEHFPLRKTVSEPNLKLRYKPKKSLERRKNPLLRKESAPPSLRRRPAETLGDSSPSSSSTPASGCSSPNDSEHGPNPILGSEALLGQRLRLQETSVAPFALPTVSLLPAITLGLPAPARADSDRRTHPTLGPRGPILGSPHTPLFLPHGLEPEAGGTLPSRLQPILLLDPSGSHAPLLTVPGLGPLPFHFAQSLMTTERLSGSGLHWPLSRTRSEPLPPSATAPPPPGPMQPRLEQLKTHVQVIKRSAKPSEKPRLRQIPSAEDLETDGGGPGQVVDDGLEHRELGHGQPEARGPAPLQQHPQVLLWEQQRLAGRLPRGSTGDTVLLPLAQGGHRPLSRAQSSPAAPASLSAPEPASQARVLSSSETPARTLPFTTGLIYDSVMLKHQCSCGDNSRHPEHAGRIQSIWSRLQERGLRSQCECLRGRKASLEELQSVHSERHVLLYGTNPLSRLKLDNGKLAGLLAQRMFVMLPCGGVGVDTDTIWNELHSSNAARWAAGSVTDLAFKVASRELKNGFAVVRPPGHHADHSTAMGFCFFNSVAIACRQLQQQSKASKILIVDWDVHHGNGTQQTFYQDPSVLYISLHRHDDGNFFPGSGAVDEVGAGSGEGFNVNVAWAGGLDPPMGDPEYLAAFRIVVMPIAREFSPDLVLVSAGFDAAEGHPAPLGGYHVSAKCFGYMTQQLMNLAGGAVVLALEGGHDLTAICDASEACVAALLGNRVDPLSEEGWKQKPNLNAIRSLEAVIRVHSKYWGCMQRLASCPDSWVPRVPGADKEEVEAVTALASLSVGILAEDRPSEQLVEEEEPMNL

Histone deacetylase 9 [1] = molecular target: T2, Histone deacetylase 9 (Homo sapiens, UniProt Q9UKV0); test: Inhibition of HDAC9 (unknown origin) incubated for 30 mins in presence of BSA and in absence of DTT by fluorescence assay
Histone deacetylase 4 [2] = molecular target: T3, Histone deacetylase 4 (Homo sapiens, UniProt P56524); test: Inhibition of HDAC4 (unknown origin) at 1 uM incubated for 30 mins in presence of BSA and in absence of DTT by fluorescence assay
In short: (§1)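 Purified-HDAC assay, single point: percent inhibition read at 1 μM, the highest concentration tested.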

[3] = molecular target: T4, Histone deacetylase 7 (Homo sapiens) (UniProt Q8WUI4); test: Inhibition of HDAC7 (unknown origin) at 1 uM incubated for 30 mins in presence of BSA and in absence of DTT by fluorescence assay; in short: as §1
T4 sequence (whole entry): T1 sequence (Q8WUI4 whole entry)

Histone deacetylase 9 [4] = molecular target: T2, Histone deacetylase 9; test: Inhibition of HDAC9 (unknown origin) at 1 uM incubated for 30 mins in presence of BSA and in absence of DTT by fluorescence assay; in short: as §1
[5] = Antiproliferative activity against human HCT116 cells after 48 hrs in absence of DTT by MTT assay; format: functional, cell-based; settings: HCT-116, 48 h
Histone deacetylase 4 [6] = molecular target: T3, Histone deacetylase 4; test: Inhibition of HDAC4 (unknown origin) incubated for 30 mins in presence of BSA and in absence of DTT by fluorescence assay
Histone deacetylase 5 [7] = molecular target: T5, Histone deacetylase 5 (Homo sapiens, UniProt Q9UQL6); test: Inhibition of HDAC5 (unknown origin) at 1 uM incubated for 30 mins in presence of BSA and in absence of DTT by fluorescence assay; in short: as §1
Histone deacetylase 5 [8] = molecular target: T5, Histone deacetylase 5; test: Inhibition of HDAC5 (unknown origin) incubated for 30 mins in presence of BSA and in absence of DTT by fluorescence assay

T3 sequence (P56524 whole entry): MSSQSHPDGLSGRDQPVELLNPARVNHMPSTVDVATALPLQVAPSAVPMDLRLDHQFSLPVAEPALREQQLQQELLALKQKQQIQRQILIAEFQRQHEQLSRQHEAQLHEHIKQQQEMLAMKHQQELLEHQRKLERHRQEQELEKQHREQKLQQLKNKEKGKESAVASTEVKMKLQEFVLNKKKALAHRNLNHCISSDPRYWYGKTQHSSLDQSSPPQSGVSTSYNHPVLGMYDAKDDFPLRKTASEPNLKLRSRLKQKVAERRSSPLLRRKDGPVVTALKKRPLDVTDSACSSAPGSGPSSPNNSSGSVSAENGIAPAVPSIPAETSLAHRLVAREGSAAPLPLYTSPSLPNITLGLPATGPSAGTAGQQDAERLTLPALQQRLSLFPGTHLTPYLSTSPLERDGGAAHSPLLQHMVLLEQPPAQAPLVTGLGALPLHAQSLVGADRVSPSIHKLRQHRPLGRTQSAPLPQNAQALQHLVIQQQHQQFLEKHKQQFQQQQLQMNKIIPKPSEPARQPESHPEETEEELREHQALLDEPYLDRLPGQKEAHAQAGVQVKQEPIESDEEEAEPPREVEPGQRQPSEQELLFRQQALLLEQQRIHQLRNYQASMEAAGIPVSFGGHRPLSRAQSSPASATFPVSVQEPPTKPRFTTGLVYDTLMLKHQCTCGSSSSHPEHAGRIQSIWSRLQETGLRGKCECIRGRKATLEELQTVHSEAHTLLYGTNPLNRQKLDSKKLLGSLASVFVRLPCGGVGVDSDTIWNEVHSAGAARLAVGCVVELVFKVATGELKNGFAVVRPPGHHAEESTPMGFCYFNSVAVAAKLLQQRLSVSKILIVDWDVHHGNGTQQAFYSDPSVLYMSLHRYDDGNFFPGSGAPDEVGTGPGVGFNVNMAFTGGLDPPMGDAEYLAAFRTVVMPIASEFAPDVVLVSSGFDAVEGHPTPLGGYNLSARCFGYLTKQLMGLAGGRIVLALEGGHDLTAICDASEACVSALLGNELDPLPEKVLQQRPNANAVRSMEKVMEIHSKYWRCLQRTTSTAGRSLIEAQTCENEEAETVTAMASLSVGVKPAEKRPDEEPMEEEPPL
T5 sequence (Q9UQL6 whole entry): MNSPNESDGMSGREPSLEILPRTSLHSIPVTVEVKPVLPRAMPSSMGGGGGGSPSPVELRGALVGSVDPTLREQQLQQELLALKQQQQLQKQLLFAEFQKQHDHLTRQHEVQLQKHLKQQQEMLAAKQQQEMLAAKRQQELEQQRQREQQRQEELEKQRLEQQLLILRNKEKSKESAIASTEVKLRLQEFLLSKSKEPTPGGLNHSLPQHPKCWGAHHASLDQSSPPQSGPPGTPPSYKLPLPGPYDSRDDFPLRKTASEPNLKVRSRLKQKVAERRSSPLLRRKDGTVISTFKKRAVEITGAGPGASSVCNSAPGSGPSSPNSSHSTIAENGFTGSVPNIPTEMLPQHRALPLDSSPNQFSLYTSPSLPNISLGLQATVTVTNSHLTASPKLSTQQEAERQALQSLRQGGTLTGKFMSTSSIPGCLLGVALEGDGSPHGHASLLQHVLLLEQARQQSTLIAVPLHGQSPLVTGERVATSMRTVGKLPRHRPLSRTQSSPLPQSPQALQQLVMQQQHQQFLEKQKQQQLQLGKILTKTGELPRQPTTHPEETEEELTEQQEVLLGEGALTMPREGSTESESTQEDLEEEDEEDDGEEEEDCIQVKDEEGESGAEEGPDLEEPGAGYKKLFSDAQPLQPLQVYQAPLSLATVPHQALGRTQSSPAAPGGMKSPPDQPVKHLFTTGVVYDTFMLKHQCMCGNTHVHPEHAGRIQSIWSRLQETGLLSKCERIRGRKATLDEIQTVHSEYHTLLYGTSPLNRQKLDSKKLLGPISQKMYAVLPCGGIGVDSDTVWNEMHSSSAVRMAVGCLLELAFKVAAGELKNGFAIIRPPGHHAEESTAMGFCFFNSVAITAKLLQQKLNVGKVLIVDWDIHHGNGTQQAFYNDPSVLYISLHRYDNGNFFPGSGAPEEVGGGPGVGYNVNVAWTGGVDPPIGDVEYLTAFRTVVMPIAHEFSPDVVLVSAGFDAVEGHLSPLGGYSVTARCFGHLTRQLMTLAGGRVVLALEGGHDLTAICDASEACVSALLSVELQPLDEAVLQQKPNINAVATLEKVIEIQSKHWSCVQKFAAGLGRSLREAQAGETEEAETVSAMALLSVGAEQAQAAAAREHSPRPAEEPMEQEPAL
T2 sequence (Q9UKV0 whole entry): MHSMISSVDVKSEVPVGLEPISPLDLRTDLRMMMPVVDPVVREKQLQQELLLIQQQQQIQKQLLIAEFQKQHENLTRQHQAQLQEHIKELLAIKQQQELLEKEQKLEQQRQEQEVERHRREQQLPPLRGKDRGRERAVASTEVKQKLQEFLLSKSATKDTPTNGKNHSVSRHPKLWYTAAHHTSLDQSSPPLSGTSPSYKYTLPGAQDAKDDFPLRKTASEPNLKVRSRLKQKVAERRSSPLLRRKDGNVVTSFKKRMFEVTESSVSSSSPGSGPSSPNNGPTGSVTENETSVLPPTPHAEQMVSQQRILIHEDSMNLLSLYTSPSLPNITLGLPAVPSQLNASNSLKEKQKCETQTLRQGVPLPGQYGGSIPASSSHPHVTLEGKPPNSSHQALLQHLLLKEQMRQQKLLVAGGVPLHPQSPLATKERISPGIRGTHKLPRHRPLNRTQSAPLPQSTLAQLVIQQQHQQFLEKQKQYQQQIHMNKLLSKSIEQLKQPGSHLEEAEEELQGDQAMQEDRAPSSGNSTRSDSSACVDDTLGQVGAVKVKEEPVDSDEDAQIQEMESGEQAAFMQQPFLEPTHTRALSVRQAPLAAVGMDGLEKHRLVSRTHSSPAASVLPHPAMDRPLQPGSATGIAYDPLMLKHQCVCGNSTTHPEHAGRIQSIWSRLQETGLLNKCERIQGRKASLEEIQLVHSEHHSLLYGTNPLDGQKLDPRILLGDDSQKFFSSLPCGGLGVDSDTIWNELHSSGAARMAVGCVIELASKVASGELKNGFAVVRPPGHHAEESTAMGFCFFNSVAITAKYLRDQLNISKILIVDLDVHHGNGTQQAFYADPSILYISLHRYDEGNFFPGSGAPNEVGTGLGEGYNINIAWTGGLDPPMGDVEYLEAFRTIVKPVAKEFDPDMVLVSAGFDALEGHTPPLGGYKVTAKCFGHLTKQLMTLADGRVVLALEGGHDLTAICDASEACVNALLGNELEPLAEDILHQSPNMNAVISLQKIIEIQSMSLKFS

CC(C)[C@H]1NC(=O)[C@]2(C)CSC(=N2)c2csc(n2)CNC(=O)C[C@@H](/C=C/CCS)OC1=O [LARGAZOLE THIOL]
< 20%: inhibition (Histone deacetylase 4 [2]) | inhibition [3] | inhibition (Histone deacetylase 9 [4]) | inhibition (Histone deacetylase 5 [7])
5.9 nM: IC50 [5]
Not Active: IC50 (Histone deacetylase 7) | IC50 (Histone deacetylase 9 [1]) | IC50 (Histone deacetylase 4 [6]) | IC50 (Histone deacetylase 5 [8])
